Experimental data as given in ChEMBL document CHEMBL5236607, “Membrane-Active Cyclic Amphiphilic Peptides: Broad-Spectrum Antibacterial Activity Alone and in Combination with Antibiotics” (J Med Chem, 2022).
The source made the active and inactive calls. The calls are words filed in the database; no cut-off is given here. Bridge positions count the residues as written; N and C are the ends. Square brackets hold non-standard residues; d marks the D form. Peptide text beside a SMILES is read from it. * marks the point of attachment. X1 = CC[C@H](C)CCCCC(=O)*; Dab = NCC[C@H](N)C(=O)O

Key:
[1] = Therapeutic index, ratio of HC50 for human RBC to MIC for methicillin resistant Staphylococcus aureus ATCC BAA-1556
In short: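 Human RBCs washed in PBS pH 7.4 and mixed 1:1 with two-fold peptide dilutions (4% v/v suspension), 2 h at 37 °C. Hemoglobin in supernatant read at 567 nm against PBS (0%) and 1% Triton X-100 (100%). HC50 is the concentration giving 50% hemolysis. Index is HC50 divided by MIC against MRSA.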

Pseudomonas aeruginosa = test: Antibacterial activity against Pseudomonas aeruginosa ATCC […] after 24 hrs by microbroth dilution method; assay type: functional
Staphylococcus aureus [2] = test: Induction of resistance development in Staphylococcus aureus ATCC 29213 assessed as increase in MIC by microtiter plate reader assay; assay type: functional, organism-based
In short: (§1)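 Serial passage resistance assay with 2-fold microdilution MICs in 96-well plates. Each passage takes the well with the highest concentration still permitting growth, adjusts it to 0.5 McFarland, and dilutes it to a final 5 × 10^5 CFU/mL for the next passage. Eighteen passages; MIC recorded at each. Triplicate.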

Staphylococcus aureus [3] = test: Induction of resistance development in methicillin resistant Staphylococcus aureus ATCC BAA-1556 assessed as increase in MIC by microtiter plate reader assay; assay type: functional, organism-based; in short: as §1
Escherichia coli [4] = test: Induction of resistance development in Escherichia coli ATCC 25922 assessed as increase in MIC by microtiter plate reader assay; assay type: functional, organism-based
Escherichia coli [5] = test: Induction of resistance development in Escherichia coli ATCC BAA-2452 assessed as increase in MIC by microtiter plate reader assay; assay type: functional, organism-based; in short: as §1
Staphylococcus aureus [6] = test: Antibacterial activity against methicillin resistant Staphylococcus aureus ATCC BAA-1556 after 24 hrs by microbroth dilution method; assay type: functional
Klebsiella pneumoniae = test: Antibacterial activity against imipenem resistant Klebsiella pneumoniae ATCC BAA-1705 after 24 hrs by microbroth dilution method; assay type: functional
Escherichia coli [7] = test: Antibacterial activity against Escherichia coli ATCC 25922 after 24 hrs by microbroth dilution method; assay type: functional

N=C(N)NCCC[C@@H]1NC(=O)[C@H](CCCNC(=N)N)NC(=O)[C@H](CCCNC(=N)N)NC(=O)[C@H](CCCNC(=N)N)NC(=O)[C@H](Cc2c[nH]c3ccccc23)NC(=O)[C@H](Cc2c[nH]c3ccccc23)NC(=O)[C@H](Cc2c[nH]c3ccccc23)NC(=O)[C@H](Cc2c[nH]c3ccccc23)NC(=O)[C@H](Cc2c[nH]c3ccccc23)NC(=O)[C@H](Cc2c[nH]c3ccccc23)NC(=O)[C@H](Cc2c[nH]c3ccccc23)NC(=O)[C@H](CCCNC(=N)N)NC(=O)[C@H](CCCNC(=N)N)NC(=O)[C@H](CCCNC(=N)N)NC1=O (cyclo(RRRRRRRWWWWWWW))
TI [1]: 8.75

N=C(N)NCCC[C@@H]1NC(=O)[C@H](CCCNC(=N)N)NC(=O)[C@H](CCCNC(=N)N)NC(=O)[C@H](Cc2c[nH]c3ccccc23)NC(=O)[C@H](Cc2c[nH]c3ccccc23)NC(=O)[C@H](Cc2c[nH]c3ccccc23)NC(=O)[C@H](Cc2c[nH]c3ccccc23)NC(=O)[C@H](Cc2c[nH]c3ccccc23)NC(=O)[C@H](CCCNC(=N)N)NC(=O)[C@H](CCCNC(=N)N)NC1=O
TI [1]: 57.5

N=C(N)NCCC[C@@H]1NC(=O)[C@H](CCCNC(=N)N)NC(=O)[C@H](Cc2c[nH]c3ccccc23)NC(=O)[C@H](Cc2c[nH]c3ccccc23)NC(=O)[C@H](Cc2c[nH]c3ccccc23)NC(=O)[C@H](CCCNC(=N)N)NC1=O (cyclo(WWWRRR))
TI [1]: 9.69

N=C(N)NCCC[C@@H]1NC(=O)[C@H](CCCNC(=N)N)NC(=O)[C@H](CCCNC(=N)N)NC(=O)[C@H](Cc2c[nH]c3ccccc23)NC(=O)[C@H](Cc2c[nH]c3ccccc23)NC(=O)[C@H](Cc2c[nH]c3ccccc23)NC(=O)[C@H](Cc2c[nH]c3ccccc23)NC(=O)[C@H](Cc2c[nH]c3ccccc23)NC(=O)[C@H](Cc2c[nH]c3ccccc23)NC(=O)[C@H](CCCNC(=N)N)NC1=O
TI [1]: 0.59

N=C(N)NCCC[C@@H]1NC(=O)[C@H](CCCNC(=N)N)NC(=O)[C@H](Cc2c[nH]c3ccccc23)NC(=O)[C@H](Cc2c[nH]c3ccccc23)NC(=O)[C@H](Cc2c[nH]c3ccccc23)NC(=O)[C@H](Cc2c[nH]c3ccccc23)NC(=O)[C@H](CCCNC(=N)N)NC1=O (cyclo(RRRWWWW))
TI [1]: 13.1

N=C(N)NCCC[C@@H]1NC(=O)[C@H](CCCNC(=N)N)NC(=O)[C@H](CCCNC(=N)N)NC(=O)[C@H](Cc2c[nH]c3ccccc23)NC(=O)[C@H](Cc2c[nH]c3ccccc23)NC(=O)[C@H](Cc2c[nH]c3ccccc23)NC(=O)[C@H](Cc2c[nH]c3ccccc23)NC(=O)[C@H](Cc2c[nH]c3ccccc23)NC(=O)[C@H](Cc2c[nH]c3ccccc23)NC(=O)[C@H](Cc2c[nH]c3ccccc23)NC(=O)[C@H](CCCNC(=N)N)NC1=O (cyclo(RRRRWWWWWWW))
MIC (Pseudomonas aeruginosa): > 256 µg/mL
TI [1]: 0.23

N=C(N)NCCC[C@@H]1NC(=O)[C@H](CCCNC(=N)N)NC(=O)[C@H](CCCNC(=N)N)NC(=O)[C@H](Cc2c[nH]c3ccccc23)NC(=O)[C@H](Cc2c[nH]c3ccccc23)NC(=O)[C@H](Cc2c[nH]c3ccccc23)NC(=O)[C@H](Cc2c[nH]c3ccccc23)NC(=O)[C@H](CCCNC(=N)N)NC1=O (cyclo(RRRRWWWW))
TI [1]: 43.8

CC[C@H](C)CCCCC(=O)N[C@@H](CCN)C(=O)N[C@H](C(=O)N[C@@H](CCN)C(=O)N[C@H]1CCNC(=O)[C@H]([C@@H](C)O)NC(=O)[C@H](CCN)NC(=O)[C@H](CCN)NC(=O)[C@H](CC(C)C)NC(=O)[C@@H](Cc2ccccc2)NC(=O)[C@H](CCN)NC1=O)[C@@H](C)O (X1-[Dab]T[Dab][Dab][Dab][dF]L[Dab][Dab]T; lactam 4-C)
Activity (Staphylococcus aureus [2]): Active
Activity (Staphylococcus aureus [3]): Active
Activity (Escherichia coli [4]): Active
Activity (Escherichia coli [5]): Active

N=C(N)NCCC[C@@H]1NC(=O)[C@H](CCCNC(=N)N)NC(=O)[C@H](CCCNC(=N)N)NC(=O)[C@H](CCCNC(=N)N)NC(=O)[C@H](Cc2c[nH]c3ccccc23)NC(=O)[C@H](Cc2c[nH]c3ccccc23)NC(=O)[C@H](Cc2c[nH]c3ccccc23)NC(=O)[C@H](Cc2c[nH]c3ccccc23)NC(=O)[C@H](Cc2c[nH]c3ccccc23)NC(=O)[C@H](CCCNC(=N)N)NC(=O)[C@H](CCCNC(=N)N)NC(=O)[C@H](CCCNC(=N)N)NC1=O (cyclo(RRRRRRRWWWWW))
TI [1]: 21.9

N=C(N)NCCC[C@@H]1NC(=O)[C@H](CCCNC(=N)N)NC(=O)[C@H](Cc2c[nH]c3ccccc23)NC(=O)[C@H](Cc2c[nH]c3ccccc23)NC(=O)[C@H](Cc2c[nH]c3ccccc23)NC1=O (cyclo(RRWWW))
TI [1]: 3.75

N=C(N)NCCC[C@@H]1NC(=O)[C@H](CCCNC(=N)N)NC(=O)[C@H](CCCNC(=N)N)NC(=O)[C@H](CCCNC(=N)N)NC(=O)[C@H](Cc2c[nH]c3ccccc23)NC(=O)[C@H](Cc2c[nH]c3ccccc23)NC(=O)[C@H](Cc2c[nH]c3ccccc23)NC(=O)[C@H](Cc2c[nH]c3ccccc23)NC(=O)[C@H](Cc2c[nH]c3ccccc23)NC(=O)[C@H](Cc2c[nH]c3ccccc23)NC(=O)[C@H](CCCNC(=N)N)NC(=O)[C@H](CCCNC(=N)N)NC(=O)[C@H](CCCNC(=N)N)NC1=O (cyclo(RRRRRRRWWWWWW))
TI [1]: 5.31

N=C(N)NCCC[C@@H]1NC(=O)[C@H](CCCNC(=N)N)NC(=O)[C@H](CCCNC(=N)N)NC(=O)[C@H](Cc2c[nH]c3ccccc23)NC(=O)[C@H](Cc2c[nH]c3ccccc23)NC(=O)[C@H](Cc2c[nH]c3ccccc23)NC(=O)[C@H](Cc2c[nH]c3ccccc23)NC(=O)[C@H](Cc2c[nH]c3ccccc23)NC(=O)[C@H](Cc2c[nH]c3ccccc23)NC(=O)[C@H](Cc2c[nH]c3ccccc23)NC(=O)[C@H](CCCNC(=N)N)NC(=O)[C@H](CCCNC(=N)N)NC1=O (cyclo(RRRRRWWWWWWW))
MIC (Staphylococcus aureus [6]): > 256 µg/mL
MIC (Klebsiella pneumoniae): > 256 µg/mL
MIC (Pseudomonas aeruginosa): > 256 µg/mL
MIC (Escherichia coli [7]): > 256 µg/mL
TI [1]: > 0.45

N=C(N)NCCC[C@@H]1NC(=O)[C@H](CCCNC(=N)N)NC(=O)[C@H](CCCNC(=N)N)NC(=O)[C@H](CCCNC(=N)N)NC(=O)[C@H](Cc2c[nH]c3ccccc23)NC(=O)[C@H](Cc2c[nH]c3ccccc23)NC(=O)[C@H](Cc2c[nH]c3ccccc23)NC(=O)[C@H](Cc2c[nH]c3ccccc23)NC(=O)[C@H](CCCNC(=N)N)NC(=O)[C@H](CCCNC(=N)N)NC(=O)[C@H](CCCNC(=N)N)NC1=O (cyclo(RRRRRRRWWWW))
TI [1]: 11.9

N=C(N)NCCC[C@@H]1NC(=O)[C@H](CCCNC(=N)N)NC(=O)[C@H](Cc2c[nH]c3ccccc23)NC(=O)[C@H](Cc2c[nH]c3ccccc23)NC(=O)[C@H](Cc2c[nH]c3ccccc23)NC(=O)[C@H](Cc2c[nH]c3ccccc23)NC1=O (cyclo(RRWWWW))
TI [1]: 1.33

N=C(N)NCCC[C@@H]1NC(=O)[C@H](CCCNC(=N)N)NC(=O)[C@H](Cc2c[nH]c3ccccc23)NC(=O)[C@H](Cc2c[nH]c3ccccc23)NC(=O)[C@H](Cc2c[nH]c3ccccc23)NC(=O)[C@H](Cc2c[nH]c3ccccc23)NC(=O)[C@H](Cc2c[nH]c3ccccc23)NC(=O)[C@H](CCCNC(=N)N)NC1=O (cyclo(RRRWWWWW))
TI [1]: 0.63

N=C(N)NCCC[C@@H]1NC(=O)[C@H](CCCNC(=N)N)NC(=O)[C@H](CCCNC(=N)N)NC(=O)[C@H](CCCNC(=N)N)NC(=O)[C@H](Cc2c[nH]c3ccccc23)NC(=O)[C@H](Cc2c[nH]c3ccccc23)NC(=O)[C@H](Cc2c[nH]c3ccccc23)NC(=O)[C@H](Cc2c[nH]c3ccccc23)NC(=O)[C@H](Cc2c[nH]c3ccccc23)NC(=O)[C@H](Cc2c[nH]c3ccccc23)NC(=O)[C@H](CCCNC(=N)N)NC(=O)[C@H](CCCNC(=N)N)NC1=O (cyclo(RRRRRRWWWWWW))
TI [1]: 10.6

N=C(N)NCCC[C@@H]1NC(=O)[C@H](CCCNC(=N)N)NC(=O)[C@H](CCCNC(=N)N)NC(=O)[C@H](Cc2c[nH]c3ccccc23)NC(=O)[C@H](Cc2c[nH]c3ccccc23)NC(=O)[C@H](Cc2c[nH]c3ccccc23)NC(=O)[C@H](Cc2c[nH]c3ccccc23)NC(=O)[C@H](Cc2c[nH]c3ccccc23)NC(=O)[C@H](Cc2c[nH]c3ccccc23)NC(=O)[C@H](CCCNC(=N)N)NC(=O)[C@H](CCCNC(=N)N)NC1=O (cyclo(RRRRRWWWWWW))
MIC (Staphylococcus aureus [6]): > 256 µg/mL
MIC (Klebsiella pneumoniae): > 256 µg/mL
MIC (Pseudomonas aeruginosa): > 256 µg/mL
MIC (Escherichia coli [7]): > 256 µg/mL
TI [1]: > 0.54

O=C(O)c1cn(C2CC2)c2cc(N3CCNCC3)c(F)cc2c1=O
Activity (Staphylococcus aureus [2]): Active
Activity (Staphylococcus aureus [3]): Active
Activity (Escherichia coli [5]): Active

N=C(N)NCCC[C@@H]1NC(=O)[C@H](CCCNC(=N)N)NC(=O)[C@H](Cc2c[nH]c3ccccc23)NC(=O)[C@H](Cc2c[nH]c3ccccc23)NC(=O)[C@H](Cc2c[nH]c3ccccc23)NC(=O)[C@H](Cc2c[nH]c3ccccc23)NC(=O)[C@H](Cc2c[nH]c3ccccc23)NC(=O)[C@H](Cc2c[nH]c3ccccc23)NC(=O)[C@H](CCCNC(=N)N)NC1=O
TI [1]: 1.02
